Screening results: PubChem BioAssay, Johns Hopkins Ion Channel Center
The list is not random: actives were taken first. Their share in the collection is about 3.7%.
KCNQ1 pot – human KCNQ1 channel potentiation or activation; B-score at 10 µM; CHO-K1 KCNQ1, thallium flux FluxOR fluorescence; stronger effect = higher value; 310,000 compounds, 0.35% hits; P51787; AID 2648;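 active means fluorescence ratio B-score, a plate-corrected score, at least three library SD, with initial intensity B-score within 5 SD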
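System: Stable KCNQ1 CHO-K1 line | Incubation: 90 min dye loading and 20 min compound exposure, both at room temperature | Measure: Ratio B score | Medium: Assay buffer for compound exposure, DMSO matched across wells | Compound dosing: Single-concentration screen | Probe or stimulus: K+/Tl+ depolarizing stimulus | Measured by: Kinetic FluxOR fluorescence, 10 s baseline plus 110 s post-stimulus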
Kir21 block – blocks the mouse Kir2.1 inward-rectifier potassium channel; P35561; HEK293-Kir2.1, FluxOR thallium flux fluorescence; stronger effect = lower value; B-score at 10 µM; 310,000 compounds, 0.85% hits; AID 1672;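 active means fluorescence ratio B-score at or below minus 3 SD of library scores, with starting-brightness B-score within 2 SD, cut at about -4.2 in these data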;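 further: channel flux triggered by added potassium and thallium sulfate stimulus; B-score of peak minus minimum fluorescence over baseline after thallium stimulus; more negative B-score means stronger Kir2.1 block with less thallium influx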
KCNK3 block – human KCNK3 channel inhibition, primary screen; O14649; CHO-KCNK3 thallium flux, FluxOR fluorescence; stronger effect = lower value; B-score at 10 µM; 340,000 compounds, 0.84% hits;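 active means B-score under library mean minus 4 SD, starting fluorescence ratio at most library mean plus 5 SD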;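 further: more negative B-score means stronger inhibition of thallium flux through KCNK3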
Target sequence (O14649 whole entry, looked up): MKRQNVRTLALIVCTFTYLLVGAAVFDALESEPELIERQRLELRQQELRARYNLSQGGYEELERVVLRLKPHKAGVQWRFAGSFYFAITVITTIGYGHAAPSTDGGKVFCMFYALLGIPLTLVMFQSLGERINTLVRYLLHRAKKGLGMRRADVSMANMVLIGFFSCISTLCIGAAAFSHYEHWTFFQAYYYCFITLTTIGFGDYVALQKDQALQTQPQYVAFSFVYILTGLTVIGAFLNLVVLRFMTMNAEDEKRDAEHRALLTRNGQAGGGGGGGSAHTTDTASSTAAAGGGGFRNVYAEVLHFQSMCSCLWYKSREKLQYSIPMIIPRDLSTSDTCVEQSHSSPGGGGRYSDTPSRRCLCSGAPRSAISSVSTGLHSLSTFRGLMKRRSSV
hERG rescue – hERG (human) protection from proarrhythmic block | Q12809 | CHO-hERG, FluxOR thallium flux, dofetilide IC70 present | activation (rescue from dofetilide block), less the hit threshold, % at 10 µM | 310,000 compounds, 0.51% hits | AID 1511;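 active means activation above the mean of controls blocked by dofetilide plus 5 SD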;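 further: thallium influx through hERG after potassium depolarization seen as dye fluorescence rise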
KCNQ1 block – blocks the human KCNQ1 potassium channel; 310,000 compounds, 1.3% hits; P51787; CHO-K1 KCNQ1, FluxOR thallium flux fluorescence; stronger effect = higher value; AID 2642; B-score at 10 µM;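 active means compounds whose thallium flux B-score, printed positive for inhibition, exceeds three library SD while starting fluorescence stays within three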;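 further: channel opened by potassium depolarization with thallium stimulus after 20 min compound exposure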
KCNK9 block – human KCNK9 channel inhibition; Q9NPC2; HEK293 KCNK9, FluxOR thallium flux fluorescence; stronger effect = lower value; B-score at 10 µM; 310,000 compounds, 1.2% hits; AID 488922;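 active means ratio B-score over 3 SD below the library mean, with starting fluorescence within 5 SD of its mean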;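 further: negative B-score means less thallium flux so channel inhibition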
Starred values were filed as active, the others as inactive; i = inactive; . = no result shown; ! = not confirmed by another sample.

SMILES	KCNQ1 pot	Kir21 block	KCNK3 block	hERG rescue	KCNQ1 block	KCNK9 block
O=S(=O)(c1ccccc1)N1CCCCC1c1cccnc1 (centres undefined)	i	-2.5	i	8.4*	i	i
CCOc1cccc(CNCCc2c(C)[nH]c3ccc(OC(F)(F)F)cc23)c1O	i	-13*	i	-21	12*	i
O=c1[nH]c(=O)n(C2CCCCC2)c(O)c1/C=C/C=Nc1ccccc1	i	-0.48	i	-5	i	i
O=C(CSC1c2ccccc2-c2ccccc21)N/N=C/c1ccc(C(=O)O)cc1	i	-2	i	-6	i	i
O=[N+]([O-])c1ccc(-[n+]2c(-c3ccccc3)cc(-c3ccccc3)cc2-c2ccccc2)cc1	i	-2	i	-10	i	i
CNCCCc1ccccc1	i	-0.03	i	6.5*	i	i
Cc1cccc(CN(C)C)c1OC(=O)N(C)C	i	0.13	i	-10	i	i
CC(Cc1ccccc1)NCc1ccccc1O (centres undefined)	i	-5.5*	i	-10	i	i
N#CCC(=O)NN1Cc2ccccc2C1=N	i	0.15	i	-7	i	i
O=C(c1cc(C(=O)NCc2ccccc2)c(=O)n(Cc2ccccc2)c1)c1cc(Br)ccc1O	i	1.5	i	-8	6*	i
O=C(CNC(=O)c1ccccc1Cl)Nc1ccc(Br)cc1C(=O)c1ccccc1	i	0.07	i	-5	i	i
CCCC[N+]12CCC(CC1)C(=C(c1ccccc1)c1ccccc1)C2	i	-0.59	i	-19	i	i
CC1CCCC(C)N1/N=C/c1c[nH]c2ccc(Br)cc12 (centres undefined)	i	-4.3*	i	-15	6*	i
CCN(CC)c1ccc(N=Cc2c(O)n(-c3ccccc3)c(=O)[nH]c2=O)cc1	i	0	i	-11	i	i
O=C(Cc1c[nH]c2ccccc12)NNCc1ccc(N(CCCl)CCCl)cc1	.	.	i	.	.	.
CC(C)C[C@H]1C(=O)N2CCCC2[C@]2(O)O[C@](NC(=O)[C@@H]3C=C4c5cccc6[nH]cc(c56)CC4N(C)C3)(C(C)C)C(=O)N12 (some centres undefined)	i	0.87	i	-10	8*	i
COC(=O)C1=C(c2cc3ccccc3o2)C[C@@H]2CC[C@H]1N2C(=O)NCCCOC(C)C	i	-1.1	i	-9	i	i
CC(=O)C1C2c3ccccc3O[C@@]1(C)N=c1s/c(=C/c3ccoc3)c(=O)n12 (some centres undefined)	i	-1	i	-5	7*	i
C=C(C)[C@@H]1C2C(=O)O[C@H]1[C@H]1OC(=O)[C@@]34OC3C[C@]2(O)[C@@]14C (some centres undefined)	.	.	i	.	.	.
COC(=O)C(Cc1ccc(N(CCCl)CCCl)cc1)N=Cc1ccccc1O (centres undefined)	i	0.6	i	-5	i	i
COC(=O)C1=C(c2ccc(S(C)(=O)=O)cc2)C[C@@H]2CC[C@H]1N2C(=O)NC1CCCCC1	i	0.28	i	5.8*	i	i
O=C1CC(=O)N(Cc2ccccc2)C(=O)N1Cc1ccccc1	.	.	i	.	.	.
COC(=O)C1=C(c2ccc(OC(F)(F)F)cc2)C[C@@H]2CC[C@H]1N2C(=O)NCc1cccc2ccccc12	.	.	i	.	.	.
COCCNCCOc1ccc(C(C)(C)c2ccccc2)cc1	i	-12*	i	-4	i	i
CCCCCn1c(=O)c(C(=O)Nc2ccccn2)c(O)c2ccccc21	i	0.24	i	-4	i	-7.4*
SMILES	KCNQ1 pot	Kir21 block	KCNK3 block	hERG rescue	KCNQ1 block	KCNK9 block
CC(NS(=O)(=O)OCC(Cl)(Cl)Cl)c1ccccc1 (centres undefined)	i	-5.7*	i	-5	i	i
CCOc1ccc(C=C2C(=O)NC(=S)NC2=O)cc1OCC	.	.	i	.	.	.
COc1ccc(NC(c2ccccc2)P(=O)(Oc2ccccc2)Oc2ccccc2)cc1 (centres undefined)	i	-0.96	i	-4	i	-6.6*
Cc1cccc(OP(=O)(Oc2ccccc2)OC(c2ccccc2)C(F)(F)F)c1 (centres undefined)	i	-0.11	i	-11	8*	i
CCCCCn1c(=O)c(C(=O)Nc2ncccc2C)c(O)c2ccccc21	i	1.7	i	-7	i	i
C[N+]1(CC2COC(c3ccco3)O2)CCCCC1 (centres undefined)	i	1.8	i	-4	i	i
CCN1CCN(c2cc(N3CCCC3)c([N+](=O)[O-])cc2F)CC1	i	-4.2*	i	-6	i	i
Nc1ccccc1C(=O)OCC(=O)N1CCc2ccccc21	i	0.07	i	-3	i	i
COC(=O)C(C)Oc1cc(C)cc2oc(=O)c3c(c12)CCCC3 (centres undefined)	i	-2.4	-9.2*	-6	i	i
O=C(c1ccccc1F)N1C[C@H]2C[C@@H](C1)c1cccc(=O)n1C2	i	-0.07	i	-4	i	i
CCCC/C(=N\O)c1c[nH]c2ccccc12	i	-0.62	i	1	i	-7.5*
CCCCc1ccc(NC2=NCCCS2)cc1	i	-4.9*	i	-18	i	i
Cc1cc(C(=O)OCC(=O)Nc2ccc(F)cc2F)c(C)n1C1CC1	.	.	i	.	.	.
O=C(CCCN1CCC2(CC1)C(=O)NCN2c1ccccc1)c1ccc(F)cc1	23*	-0.38	i	-15	i	i
O=c1[nH]c(=O)n(-c2ccccc2F)c(O)c1/C=C1\C=Nc2ccccc21	i	0.63	i	-13	i	i
CC(=O)O[C@@H]1[C@H]2CC[C@@H]3[C@]1(C[C@@H](OC(C)=O)[C@@]1(O)C([C@@H]4O[C@@H]4C1(C)C)[C@]3(C)O)C[C@@]2(C)O (some centres undefined)	i	-2.7	i	-7	i	i
COC1CCCCC1NCCc1ccccc1 (centres undefined)	i	-2.3	i	5.0*	i	i
